APJ antag – antagonists of human apelin receptor APJ, primary screen, CHO-K1 cells, beta-arrestin complementation, luminescence. inhibition, % at 20 µM. AID 2521, 2010. 330,000 tested, 0.32% active;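 active means inhibition above about 40% at 20 µM, limit read from the data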;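 further: cells challenged with 10 nM apelin-13 agonist together with compound; plate controls were apelin-13 plus DMSO wells for no effect and DMSO wells lacking apelin-13 for full effect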
CXCR6 block – CXCR6 receptor inhibitors, primary screen, cell-based, beta-arrestin, luminescence, CHO-K1 PathHunter, 1536-well | C-X-C chemokine receptor type 6 (Homo sapiens), O00574 | inhibition, % at 20 µM | 360,000 tested, 0.36% active | AID 602244, 2012; in the data active means inhibition above about 34%, passing the limit was not always enough;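 further: antagonist mode with CXCL16 agonist at 10 nM final; 0% = 10 nM CXCL16 with DMSO and 100% = unstimulated wells without agonist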
Target sequence (O00574 whole entry, looked up): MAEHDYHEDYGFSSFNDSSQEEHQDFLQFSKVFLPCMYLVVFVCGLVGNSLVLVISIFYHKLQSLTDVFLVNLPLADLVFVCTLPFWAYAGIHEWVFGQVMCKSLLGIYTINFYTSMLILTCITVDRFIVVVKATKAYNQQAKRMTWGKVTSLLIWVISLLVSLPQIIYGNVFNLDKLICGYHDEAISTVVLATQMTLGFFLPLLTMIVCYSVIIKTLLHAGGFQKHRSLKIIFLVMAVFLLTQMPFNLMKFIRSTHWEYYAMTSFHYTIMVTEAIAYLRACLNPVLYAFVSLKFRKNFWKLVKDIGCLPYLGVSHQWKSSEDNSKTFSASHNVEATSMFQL
APJ ag – agonists of human apelin receptor APJ, primary screen, CHO-K1 cells, PathHunter beta-arrestin, luminescence; P35414; 0% DMSO wells, 100% apelin; activation, % at 20 µM; 330,000 tested, 0.11% active;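 active means activation more than six SD over the plate average, tested at 20 µM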;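 further: 0% = DMSO alone and 100% = apelin-13 at 10 nM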
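Test system: CHO-K1 APJ beta-arrestin complementation cell line. Amount: cell density 1000 per well. Controls: DMSO negative, 10 nM Apelin-13 positive. Signal: luminescent beta-gal fragment complementation, chemiluminescent substrate. Read-out basis: agonist-driven arrestin binding to APJ. Timing: compound stimulation 90 min at 25 °C, detection 60 min.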
EBI2 antag – EBI2 receptor antagonists, beta-arrestin recruitment, primary screen, cell-based, luminescence, 7a,25-OHC stimulation, uHTS. inhibition, % at 5 µM. G-protein coupled receptor 183 (Homo sapiens), P32249. 7a,25-OHC stimulated. AID 651636, 2012. 360,000 tested, 0.81% active; in the data active means inhibition above about 38%;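 further: enzyme fragment complementation signal reports receptor beta-arrestin coupling in cells; 0% = agonist plus DMSO wells and 100% = wells without agonist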
Target sequence (P32249 whole entry, looked up, the tested form may be a part): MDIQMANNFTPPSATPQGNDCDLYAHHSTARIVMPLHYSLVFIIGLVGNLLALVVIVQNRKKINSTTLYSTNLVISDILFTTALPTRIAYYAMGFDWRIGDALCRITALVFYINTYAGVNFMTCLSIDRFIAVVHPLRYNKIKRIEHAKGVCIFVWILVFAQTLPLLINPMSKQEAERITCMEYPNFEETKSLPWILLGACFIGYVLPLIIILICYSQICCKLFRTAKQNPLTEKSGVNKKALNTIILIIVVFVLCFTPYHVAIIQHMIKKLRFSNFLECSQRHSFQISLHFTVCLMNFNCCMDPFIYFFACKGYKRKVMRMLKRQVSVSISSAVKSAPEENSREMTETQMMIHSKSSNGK
CCR6 antagonist – CCR6 receptor antagonists, primary screen, cell-based, CHO-K1, luminescence, beta-arrestin, uHTS; C-C chemokine receptor type 6 (Homo sapiens), P51684; CHO-K1 CCR6 PathHunter beta-arrestin, CCL20-stimulated; inhibition, % at 20 µM; 340,000 tested, 0.49% active;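 active means compounds whose inhibition of the agonist-driven luminescence signal at 20 µM reaches about 50%, limit read from the data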;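 further: cells stimulated with CCL20 at 14 nM final; plate controls were DMSO with CCL20 for no effect and DMSO without agonist for full effect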
EBI2 conf – EBI2 antagonist hit retest, beta-arrestin, confirmation, cell-based, single concentration, luminescence, 7a,25-OHC stimulation; shares compounds with EBI2 antag; 7a,25-OHC antagonism; inhibition, % at 5 µM; 2,400 tested, 29% active; AID 651997, 2013;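 active means inhibition of at least 50%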
EBI2 ag – EBI2 agonist activity of antagonist hits, confirmation, counter-screen for EBI2 antagonist project, cell-based, single concentration, agonist mode, luminescence; shares compounds with EBI2 antag; EBI2-expressing cells, 60 min; 0% vehicle, 100% 7α,25-dihydroxycholesterol control; activation, % at 5 µM; 2,400 tested, under 10 active;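 active means activation of at least 50%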
bGal counter – E. coli beta-galactosidase enzyme inhibition, confirmation, counter-screen for EBI2 antagonist project, biochemical, luminescence, single concentration; shares compounds with EBI2 antag; purified beta-galactosidase, luminescent Galacton Star, 15 min; inhibition, % at 5 µM; 2,400 tested, 1% active;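 active means replicate-average signal at least 3 plate SD below neutral wells, shown as high inhibition, flagging enzyme-inhibiting false positives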;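 further: 0% = DMSO wells with enzyme and 100% = wells lacking enzyme; higher means stronger loss of beta-gal luminescence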
* hit, by the source's call; . = no result shown. Rows were chosen to be rich in hits. Some 1.5% of all compounds tested hit in one or more screens of this group.

SMILES | APJ antag | CXCR6 block | APJ ag | EBI2 antag | CCR6 antagonist | EBI2 conf | EBI2 ag | bGal counter
COc1ccc(N2CCN(C(=O)c3cc(=O)c4ccc(C)cc4o3)CC2)cc1 | 10 | -14 | -2 | 50* | -6 | 49 | -2 | -16
C(=C\c1ccccc1)/CN1CCN(C(c2cc3ccccc3o2)c2nnnn2C2CCCC2)CC1 (configuration not stated) | . | -2 | . | 52* | . | 7 | 1 | 4
COCc1cc(C)nc(OCC(=O)N/N=C/c2ccc(O)cc2)c1C#N | 1 | 7 | -2 | 63* | 8 | 41 | 2 | 6
Cc1cc(N=O)c(C)cc1O | . | 0 | . | 7 | . | . | . | .
Cc1ccc(/C=C/C(=O)N2CCC(Cc3ccccc3)CC2)cc1 | -3 | 1 | 0 | 96* | -4 | 86* | 2 | 7
CC1CCCCN1S(=O)(=O)c1ccc2c(c1)C(C)(C)C(=O)N2C (configuration not stated) | -52 | -6 | 1 | 1 | 0 | . | . | .
CCc1nc2ccc(C(=O)NCCOc3ccc(OC)cc3)cn2c1N(CC)Cc1cccc(Br)c1 | . | 17 | . | 74* | . | 48 | 0 | 5
COc1ccc(NC(=O)Nc2ncn(Cc3cccc(C(F)(F)F)c3)n2)cc1OC | 3 | -3 | 6 | 3 | -7 | . | . | .
O=C(Nc1cc(C(F)(F)F)ccc1F)C1Cc2c(-c3ccccc3Oc3ccccc3)ccnc2O1 (configuration not stated) | . | 13 | . | 7 | . | . | . | .
O=C(C[n+]1ccc(C(=O)NCc2ccccc2)cc1)c1ccc(OC(F)F)cc1 | 1 | 6 | -4 | 3 | 14 | . | . | .
C=CCn1c(=O)c2ccc(C(=O)NCc3ccccc3)cc2n(Cc2cccc(Cl)c2)c1=O | -3 | 12 | -4 | 55* | 26 | 45 | 2 | 2
CCOC(=O)CSC1=Nc2ccccc2C2=NC(CC(=O)NCc3ccccc3)C(=O)N12 (configuration not stated) | 6 | 2 | 6 | -6 | 10 | . | . | .
Cc1ccc(S(=O)(=O)N2CCN(C(=O)c3ccc4ccccc4n3)CC2)c(C)c1 | -13 | 3 | -2 | 55* | 2 | 45 | 1 | 7
COc1cccc(N2CCN(C(=O)c3cc4cc(Cl)ccc4[nH]3)CC2)c1 | -4 | -4 | 0 | 51* | 5 | 41 | 1 | 6
O=C1c2ccccc2C(Nc2ccc3c(c2)OCCO3)N1Cc1ccccc1 (configuration not stated) | -1 | -8 | -4 | 1 | 9 | . | . | .
COc1cccc(C(N)c2nc(-c3csc4ccccc34)cs2)c1 (configuration not stated) | . | -8 | . | 2 | . | . | . | .
Cc1ccc(N(C)C(=O)N2CCN(S(=O)(=O)c3ccc4ccccc4c3)CC2)cc1 | -4 | -8 | -5 | 45* | -11 | 21 | 0 | 7
COc1ccc(NC(=O)CCNC(=O)C2CCN(S(=O)(=O)c3ccccc3)CC2)cc1OC | . | -6 | . | -5 | . | . | . | .
CCOC(=O)C1CCN(C(=O)CSc2ccc(Br)cc2)CC1 | -11 | 7 | -2 | 84* | 1 | 54* | 1 | 5
Nc1sc(-c2ccccc2)cc1C(=O)N1CCNCC1 | . | . | . | 46* | . | 33 | 0 | 10
c1ccc(Nc2ccccn2)cc1 | -8 | -4 | -1 | -9 | -1 | . | . | .
CO[C@H]1CN(C)C(=O)c2ccc(NC(=O)c3ccc4c(c3)OCO4)cc2OC[C@H](C)N(CC2CC2)C[C@@H]1C | . | . | . | -1 | . | . | . | .
COC1C=CC(CNC(=O)c2cc3c(=O)n4cccc(C)c4nc3n2C)(OC)O1 (configuration not stated) | -10 | 25 | -2 | 49* | 13 | -8 | 2 | 6
COc1ccc2[nH]c(C(=O)N3CCCN(Cc4ccc(F)cc4)CC3)cc2c1 | 9 | 0 | 2 | 26 | 8 | . | . | .
O=C1CC2(CCN(C(=O)C3CC(=O)N(c4ccc(F)cc4)C3)CC2)Oc2ccccc21 (configuration not stated) | 22 | 9 | -2 | 26 | 15 | . | . | .
SMILES | APJ antag | CXCR6 block | APJ ag | EBI2 antag | CCR6 antagonist | EBI2 conf | EBI2 ag | bGal counter
COCCN(Cc1ccccc1)C(=O)C1CCN(S(=O)(=O)c2ccc3c(c2)OCCO3)CC1 | 14 | 0 | 0 | -5 | 8 | . | . | .
O=C(c1ccc(Cl)cc1)N1CCN(C(=O)C2CCCCC2)CC1 | 5 | -4 | 1 | 60* | 3 | 17 | 3 | 3
O=C(c1cc(=O)c2ccccc2o1)N1CCN(c2cccc(Cl)c2)CC1 | -13 | -2 | -4 | 51* | -6 | 42 | 1 | 6
C(=C\c1ccccc1)/CN1CCN(C(c2cccs2)c2nnnn2-c2ccc3c(c2)OCCO3)CC1 (configuration not stated) | . | 8 | . | 72* | . | 30 | 0 | -17
CCOC(=O)c1c(NC(=S)NC(=O)c2cnn(CC)c2)sc2c1CCC(C)C2 (configuration not stated) | 14 | -9 | -6 | 46* | -9 | 30 | 0 | 3
CC(C(=O)NCCS(=O)(=O)c1ccc(Br)cc1)S(=O)(=O)c1ccc(Cl)cc1 (configuration not stated) | -1 | 5 | -1 | 2 | -2 | . | . | .
O=C(CNC(=O)c1ccc(S(=O)(=O)N2CCCC2)cc1)N/N=C/c1ccc(Cl)cc1 | -13 | -8 | 0 | 60* | 1 | 40 | 1 | -1
O=C(CSc1ccc(Cl)cc1)N1CCC(c2nc3ccccc3s2)CC1 | -30 | 0 | -3 | 82* | 5 | 66* | 1 | -8
C=C(C)C(O)Cc1c(OC)ccc(C(=O)/C=C/c2ccc(O)cc2)c1O (configuration not stated) | -10 | 5 | -2 | 17 | 29 | . | . | .
COc1ccc(C(=O)N2CCN(c3ccc(C)cc3C)CC2)cc1OC | -58 | 1 | -3 | 78* | 8 | 53* | 1 | 9
O=C1C=C(c2ccc(-c3ccccc3)c(F)c2)C[C@@H](c2ccc(Cl)cc2)C1 | 0 | -9 | -2 | 38 | 12 | . | . | .
COc1ccc(-c2c(C)nc(N)nc2-c2ccc(OC)cc2O)cc1 | -2 | -8 | 2 | 74* | 7 | 46 | -1 | -23
CCC(C(=O)c1ccc2ncccc2c1)c1ccccc1 (configuration not stated) | 10 | -2 | -4 | 61* | 10 | 46 | 1 | -3
N#C/C(=C\c1cn(CCOc2ccccc2)c2ccccc12)C(=O)NCc1ccco1 | 9 | 8 | -7 | 46* | 29 | 22 | 0 | 8

Screening data: PubChem BioAssay, Sanford-Burnham Center for Chemical Genomics
